This note sets out measurements from ChEMBL document CHEMBL4673226, “Development of 5-Aminopyrazole-4-carboxamide-based Bumped-Kinase Inhibitors for Cryptosporidiosis Therapy” (J Med Chem, 2019).

Data set [1] can be described thus: AUC in mouse at 25 mg/kg, po. The format is ADME, organism-based. Also noted: dose 25 mg/kg. Particulars: in vivo.
Data set [2] in a line: Solubility in pH 6.5 solution.
The nature of data set [3]: Inhibition of Cryptosporidium parvum CDPK1 assessed as reduction in ATP consumption using BioSyntide-2 substrate incubated for 90 mins by luciferase reporter gene assay. On the technique in general: A reporter such as luciferase makes a cellular process visible.
The nature of data set [4]: in vivo. Particulars: mouse, po, 25 mg/kg.
A short description of data set [5]: Drug level in mouse fecus at 25 mg/kg, po. Particulars: read-out: Drug uptake, in vivo.
Data set [6] is described as follows: Toxicity in human CRL-8155 cells. The format is cell-based.
Data set [7] can be described thus: Protein binding in human plasma by dialysis method.
Data set [8] concerns HepG2. Kind of data set: Toxicity in human HepG2 cells. The format is cell-based.
Data set [9] is described as follows: Half life in mouse at 25 mg/kg, po. Particulars: in vivo.
The nature of data set [10]: Clearance in mouse at 25 mg/kg, po. The format is ADME, organism-based. Particulars: in vivo.
Data set [11] has as its system Cryptosporidium parvum. The data set is described as follows: Antimicrobial activity against nano-luciferase-expressing Cryptosporidium parvum infected in human HCT8 cells incubated for 72 hrs by luciferase reporter gene assay. The class given is functional, organism-based. Particulars: HCT-8, 72 h.
In data set [12] the target is Voltage-gated inwardly rectifying potassium channel KCNH2 (Homo sapiens, UniProt Q12809). Kind of data set: Inhibition of human ERG by thallium flux assay.
The target in data set [13] is Proto-oncogene tyrosine-protein kinase Src (Homo sapiens, UniProt P12931). The data set is described as follows: Inhibition of SRC (unknown origin). The class given is ADME.
Data set [14] can be described thus: in vivo. Particulars: mouse, po, 25 mg/kg. This is another data set of the same source.
A short description of data set [15]: Solubility in pH 2.0 solution.
Data set [16] concerns Cryptosporidium parvum. Kind of data set: Antimicrobial activity against nano-luciferase-expressing Cryptosporidium parvum infected in IFN-gamma KO B6.129S7-Ifngtm1Ts/J mouse assessed as log reduction of infection at 60 mg/kg, po QD for 5 days beginning on day 6 post infection relative untreated control. Particulars: time 5.0 day.
Data set [17] in a line: Protein binding in mouse plasma by dialysis method.
The conditions of data set [18]: mouse, in vivo, po, 30 mg/kg, 168 h.
Data set [19] has as its system Cryptosporidium parvum. The data set is described as follows: Antimicrobial activity against nano-luciferase-expressing Cryptosporidium parvum infected in IFN-gamma KO B6.129S7-Ifngtm1Ts/J mouse assessed as log reduction of infection at 15 mg/kg, po BID for 5 days beginning on day 6 post infection relative untreated control. Particulars: time 5.0 day. The class given is functional, organism-based.

The nature of data set [20]: Toxicity in mouse assessed as effect on organ parameters at 150 to 300 mg/kg, po QD for 7 days by histological analysis. The class given is organism-based. Particulars: in vivo, 168 h, dose 150-300 mg/kg, time 7 day.
The nature of data set [21]: Toxicity in mouse assessed as effect on serum chemistry parameters at 150 to 300 mg/kg, po QD for 7 days. Particulars: in vivo, 168 h, dose 150-300 mg/kg, time 7 day. The format is organism-based.
For data set [22], the system named is Cryptosporidium parvum. The data set is described as follows: Antimicrobial activity against nano-luciferase-expressing Cryptosporidium parvum infected in IFN-gamma KO B6.129S7-Ifngtm1Ts/J mouse assessed as log reduction of infection at 5 mg/kg, po BID for 5 days beginning on day 6 post infection relative untreated control. The class given is functional, organism-based. Particulars: time 5.0 day.

Data set [23] deals with Cryptosporidium parvum. The data set is described as follows: Antimicrobial activity against nano-luciferase-expressing Cryptosporidium parvum infected in IFN-gamma KO B6.129S7-Ifngtm1Ts/J mouse assessed as log reduction of infection at 30 mg/kg, po BID for 5 days beginning on day 6 post infection relative untreated control. The format is functional, organism-based. Particulars: time 5.0 day.

Data set [24] in a line: Toxicity in mouse assessed as effect on CBC parameters at 150 to 300 mg/kg, po QD for 7 days. The format is organism-based. Particulars: in vivo, 168 h, dose 150-300 mg/kg, time 7 day.
The nature of data set [25]: Toxicity in mouse at 150 to 300 mg/kg, po QD for 7 days. The class given is organism-based. Particulars: in vivo, 168 h, dose 150-300 mg/kg, time 7 day.
Data set [26] can be described thus: Toxicity in mouse assessed as induction of distress at 150 to 600 mg/kg, po. Particulars: in vivo, dose 150-600 mg/kg. The class given is organism-based. The method in brief: (§1)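 Escalating single oral doses were given to mice until toxicity signs appeared. Regimens were 100, 150, 200 and 250 mg/kg, and 150, 200, 300, 400 and 600 mg/kg. Escalation was limited by solubility in the dosing solution.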

The nature of data set [27]: Toxicity in mouse at 150 to 600 mg/kg, po. The format is organism-based. Particulars: in vivo, dose 150-600 mg/kg. The method in brief:
as §1

The subject of data set [28] is Cryptosporidium parvum. The data set is described as follows: Antimicrobial activity against nano-luciferase-expressing Cryptosporidium parvum infected in IFN-gamma KO B6.129S7-Ifngtm1Ts/J mouse assessed as log reduction of infection at 120 mg/kg, po QD for 5 days beginning on day 6 post infection relative untreated control. The format is functional, organism-based. Particulars: time 5.0 day.

For data set [29], the system named is Cryptosporidium parvum. The data set is described as follows: Antimicrobial activity against nano-luciferase-expressing Cryptosporidium parvum infected in IFN-gamma KO B6.129S7-Ifngtm1Ts/J mouse assessed as log reduction of infection at 60 mg/kg, po BID for 5 days beginning on day 6 post infection relative untreated control. The class given is functional. Particulars: time 5 day.

The test system of data set [30] is Cryptosporidium parvum. Kind of data set: Antimicrobial activity against nano-luciferase-expressing Cryptosporidium parvum infected in IFN-gamma KO B6.129S7-Ifngtm1Ts/J mouse assessed as log reduction of infection at 20 mg/kg, po BID for 5 days beginning on day 6 post infection relative untreated control. Particulars: time 5.0 day. The format is functional, organism-based.

Data set [31] deals with Cryptosporidium parvum. Kind of data set: Antimicrobial activity against nano-luciferase-expressing Cryptosporidium parvum infected in IFN-gamma KO B6.129S7-Ifngtm1Ts/J mouse assessed as log reduction of infection at 60 mg/kg, po QD for 5 days beginning on day 6 post infection relative untreated control. Particulars: time 5 day.
The subject of data set [32] is Cryptosporidium parvum. The data set is described as follows: Antimicrobial activity against nano-luciferase-expressing Cryptosporidium parvum infected in IFN-gamma KO B6.129S7-Ifngtm1Ts/J mouse assessed as log reduction of infection at 10 mg/kg, po BID for 5 days beginning on day 6 post infection relative untreated control. The class given is functional, organism-based. Particulars: time 5.0 day.

Activity calls are given as the source filed them. Where only a bound is given, the exact number is not on record here.

Sequence of Proto-oncogene tyrosine-protein kinase Src (P12931 2-536 limits assumed): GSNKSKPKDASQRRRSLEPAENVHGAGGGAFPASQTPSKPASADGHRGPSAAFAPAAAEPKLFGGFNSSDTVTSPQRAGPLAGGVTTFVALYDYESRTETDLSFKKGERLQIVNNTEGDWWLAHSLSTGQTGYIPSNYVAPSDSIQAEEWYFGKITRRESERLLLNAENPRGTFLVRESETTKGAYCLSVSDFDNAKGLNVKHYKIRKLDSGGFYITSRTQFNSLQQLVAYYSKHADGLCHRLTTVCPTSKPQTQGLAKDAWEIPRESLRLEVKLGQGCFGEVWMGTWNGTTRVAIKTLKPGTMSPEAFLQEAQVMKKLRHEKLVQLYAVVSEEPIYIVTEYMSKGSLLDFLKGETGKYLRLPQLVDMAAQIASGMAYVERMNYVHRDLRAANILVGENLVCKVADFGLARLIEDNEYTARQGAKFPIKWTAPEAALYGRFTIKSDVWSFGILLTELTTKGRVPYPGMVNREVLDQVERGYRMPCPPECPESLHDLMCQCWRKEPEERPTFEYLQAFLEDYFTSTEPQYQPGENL
Sequence of Voltage-gated inwardly rectifying potassium channel KCNH2 (Q12809 whole entry): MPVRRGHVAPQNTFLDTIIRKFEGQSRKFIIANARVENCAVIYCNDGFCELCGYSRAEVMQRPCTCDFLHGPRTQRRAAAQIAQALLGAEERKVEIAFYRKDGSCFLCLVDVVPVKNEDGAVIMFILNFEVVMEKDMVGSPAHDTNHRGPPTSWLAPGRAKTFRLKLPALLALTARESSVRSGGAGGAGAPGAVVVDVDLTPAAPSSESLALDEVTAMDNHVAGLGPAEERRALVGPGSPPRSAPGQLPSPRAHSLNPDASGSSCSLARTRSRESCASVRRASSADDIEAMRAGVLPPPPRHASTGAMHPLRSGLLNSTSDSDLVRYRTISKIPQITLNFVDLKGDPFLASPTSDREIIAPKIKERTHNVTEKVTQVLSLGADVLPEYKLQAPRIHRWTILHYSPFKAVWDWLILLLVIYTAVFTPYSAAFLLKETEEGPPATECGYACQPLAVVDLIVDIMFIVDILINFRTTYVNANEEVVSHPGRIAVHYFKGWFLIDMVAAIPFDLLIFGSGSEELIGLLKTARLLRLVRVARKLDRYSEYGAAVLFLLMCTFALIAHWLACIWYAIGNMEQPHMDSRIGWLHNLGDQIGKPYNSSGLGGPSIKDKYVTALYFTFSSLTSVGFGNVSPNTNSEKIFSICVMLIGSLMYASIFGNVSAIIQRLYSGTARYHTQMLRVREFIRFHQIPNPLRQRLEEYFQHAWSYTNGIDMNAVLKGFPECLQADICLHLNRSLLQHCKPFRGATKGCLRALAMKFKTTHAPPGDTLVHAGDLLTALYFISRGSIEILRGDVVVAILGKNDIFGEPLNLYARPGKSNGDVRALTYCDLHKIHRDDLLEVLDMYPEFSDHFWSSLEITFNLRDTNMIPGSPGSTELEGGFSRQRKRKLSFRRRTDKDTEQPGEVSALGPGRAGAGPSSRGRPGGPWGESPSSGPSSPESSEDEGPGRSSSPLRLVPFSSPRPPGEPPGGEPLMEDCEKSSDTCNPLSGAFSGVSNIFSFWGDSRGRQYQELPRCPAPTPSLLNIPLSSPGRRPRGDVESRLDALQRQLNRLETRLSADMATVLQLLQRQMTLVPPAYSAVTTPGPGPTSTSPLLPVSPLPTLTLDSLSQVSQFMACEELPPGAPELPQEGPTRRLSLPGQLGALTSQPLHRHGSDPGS

By AUC is commonly meant the area under the concentration-time curve, a measure of exposure. Read a high AUC as more exposure. One may read the solubility as how much of the substance goes into solution per volume. The low end stands for a poorly soluble substance, the high end for a readily soluble substance. The term IC50 denotes the concentration at which inhibition is half-maximal. What is called Cmax is the highest concentration seen after dosing. As a reminder, the fraction unbound is free concentration divided by total concentration. Low values mean extensive binding, high ones weak binding. For orientation: half-life means the time needed for the level to fall by half in the phase considered. In general, CL/F refers to clearance divided by bioavailability, as obtained after extravascular dosing. By EC50 is commonly meant the midpoint of the concentration-response curve. Low readings indicate higher potency in that assay, high ones lower potency in that assay. By Tmax is commonly meant the time at which the peak concentration occurs. In [1], `CC(CCO)n1nc(-c2cnc3cc(OC4CC4)ccc3c2)c(C(N)=O)c1N` (stereo not given) yielded an exposure (AUC) of 11769 µmol·min/L. Besides, the solubility in [2] (pH 6.5 solution) and in data set [15] (pH 2.0 solution) was over 100 µM each time. For the same compound, the IC50 in data set [3] is 2 nM; in data set [12], over 30000 nM; in data set [13], over 10000 nM. In addition, in data set [4], the highest concentration (Cmax) stood at 69200 nM. Besides, in [5], the concentration came to 4500 nM. Also, the Activity result in data set [6] and in data set [8] was “Non-Toxic” each time. The compound further showed an unbound share (fraction unbound) in [7] of 0.49. The half-life in [9] was found to be 2.05 h. This compound yielded a CL/F in data set [10] of 0.1 mL/min. A half-maximal response in [11] (EC50) required 430 nM. Moreover, in data set [14], the Tmax is 0.5 h.

Take `CCOc1ccc2cc(-c3nn(C(C)(C)CCO)c(N)c3C(N)=O)ccc2c1`: the result in data set [16], in data set [19] and in data set [22] was inactive. Besides, the PPB came to 94% in data set [17] and 99% in [7]. In data set [1], the exposure (AUC) was 144.5 µmol·min/L. Moreover, in data set [18], the highest level (Cmax) was 510 nM. The IC50 in [3] is 2.5 nM; in data set [13] it was over 10000 nM. The Activity entry in [6], in data set [20], in [21], in [8], in [24] and in data set [25] was “Non-Toxic” throughout. Moreover, the Activity result in data set [26] and in data set [27] was “Non-Toxic” each time. In addition, the outcome in data set [23] and in data set [28] was Active. In data set [10], this compound registered an apparent clearance (CL/F) of 11.1 mL/min. Further, in [29], the log reduction is given as 3.37.

`CCOc1ccc2cc(-c3nn(C(C)(C)CO)c(N)c3C(N)=O)ccc2n1`: the PPB amounted to 80% in data set [17] and 84% in data set [7]. In [1], this compound showed an exposure (AUC) of 11412.6 µmol·min/L. Moreover, the solubility in [2] (buffer) and in data set [15] (buffer) was over 100 µM throughout. The half-inhibitory concentration (IC50) is 3.1 nM in data set [3] and over 10000 nM in [13]. Also, the concentration in [5] was found to be 410 nM. Also, the Activity entry in data set [6] and in [8] was “Non-Toxic” throughout. In addition, in data set [10], the apparent clearance (CL/F) turned out to be 0.4 mL/min. The result in [30] and in data set [32] was inactive. In addition, the FC in data set [31] was found to be 3.15.
